Source: ChEMBL document CHEMBL1212777, “Novel VIM metallo-beta-lactamase variant from clinical isolates of Enterobacteriaceae from Algeria” (2010)

Key:
[1] = test system: Escherichia coli BL21(DE3); assay: Ratio of Kcat to Km for Escherichia coli BL21 DE3 beta-lactamase VIM-19 by microacidimetric method
Procedure, shortened: (§1)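 Enzyme overexpressed from modified pET9a in E. coli BL21(DE3), released by sonication, and purified on Q Sepharose (20 mM Tris-HCl pH 7.4, 0–500 mM NaCl gradient) then Superose 12. Protein measured by Bio-Rad assay against a BSA standard.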

[2] = test system: Escherichia coli BL21(DE3); assay: Hydrolytic activity of Escherichia coli BL21 DE3 beta-lactamase VIM-19 by microacidimetric method; procedure, shortened: as §1
[3] = test system: CCN1CCN(C(=O)N[C@@H](C(=O)N[C@@H]2C(=O)N3[C@@H]2SC(C)(C)[C@@H]3C(=O)O)c2ccccc2)C(=O)C1=O; assay: (§2) Ratio of Kcat to Km for beta-lactamase VIM-1 in Escherichia coli DH5alpha expressing pBCLL/39H by microacidimetric method
[4] = test system: CO[C@@]1(NC(=O)Cc2cccs2)C(=O)N2C(C(=O)O)=C(COC(N)=O)CS[C@@H]21; assay: as §2
[5] = test system: CO/N=C(\C(=O)N[C@@H]1C(=O)N2C(C(=O)O)=C(COC(N)=O)CS[C@H]12)c1ccco1; assay: as §2
[6] = test system: CC(=O)OCC1=C(C(=O)O)N2C(=O)[C@@H](NC(=O)Cc3cccs3)[C@H]2SC1; assay: as §2
[7] = test system: CO/N=C(\C(=O)N[C@@H]1C(=O)N2C(C(=O)O)=C(COC(C)=O)CS[C@H]12)c1csc(N)n1; assay: as §2
[8] = test system: CC(C)(O/N=C(\C(=O)N[C@@H]1C(=O)N2C(C(=O)[O-])=C(C[n+]3ccccc3)CS[C@H]12)c1csc(N)n1)C(=O)O; assay: as §2
[9] = test system: C[C@@H](O)[C@H]1C(=O)N2C(C(=O)O)=C(S[C@@H]3CN[C@H](C(=O)N(C)C)C3)[C@H](C)[C@H]12; assay: as §2
[10] = test system: CC1(C)S[C@@H]2[C@H](NC(=O)Cc3ccccc3)C(=O)N2[C@H]1C(=O)O; assay: as §2
[11] = test system: CCN1CCN(C(=O)N[C@@H](C(=O)N[C@@H]2C(=O)N3[C@@H]2SC(C)(C)[C@@H]3C(=O)O)c2ccccc2)C(=O)C1=O; assay: (§3) Hydrolytic activity of beta-lactamase VIM-1 in Escherichia coli DH5alpha expressing pBCLL/39H by microacidimetric method
[12] = test system: CO[C@@]1(NC(=O)Cc2cccs2)C(=O)N2C(C(=O)O)=C(COC(N)=O)CS[C@@H]21; assay: as §3
[13] = test system: CO/N=C(\C(=O)N[C@@H]1C(=O)N2C(C(=O)O)=C(COC(N)=O)CS[C@H]12)c1ccco1; assay: as §3
[14] = test system: CC(=O)OCC1=C(C(=O)O)N2C(=O)[C@@H](NC(=O)Cc3cccs3)[C@H]2SC1; assay: as §3
[15] = test system: CO/N=C(\C(=O)N[C@@H]1C(=O)N2C(C(=O)O)=C(COC(C)=O)CS[C@H]12)c1csc(N)n1; assay: as §3
[16] = test system: CC1(C)S[C@@H]2[C@H](NC(=O)Cc3ccccc3)C(=O)N2[C@H]1C(=O)O; assay: as §3
[17] = test system: C[C@@H](O)[C@H]1C(=O)N2C(C(=O)O)=C(S[C@@H]3CN[C@H](C(=O)Nc4cccc(C(=O)O)c4)C3)[C@H](C)[C@H]12; assay: (§4) Ratio of Kcat to Km for Escherichia coli DH10B beta-lactamase VIM-2 by microacidimetric method; settings: Escherichia coli str. K-12 substr. DH10B
[18] = test system: CCN1CCN(C(=O)N[C@@H](C(=O)N[C@@H]2C(=O)N3[C@@H]2SC(C)(C)[C@@H]3C(=O)O)c2ccccc2)C(=O)C1=O; assay: as §4; settings: Escherichia coli str. K-12 substr. DH10B
[19] = test system: CO[C@@]1(NC(=O)Cc2cccs2)C(=O)N2C(C(=O)O)=C(COC(N)=O)CS[C@@H]21; assay: as §4; settings: Escherichia coli str. K-12 substr. DH10B
[20] = test system: CC1(C)S[C@@H]2[C@H](NC(=O)[C@H](C(=O)O)c3ccsc3)C(=O)N2[C@H]1C(=O)O; assay: as §4; settings: Escherichia coli str. K-12 substr. DH10B
[21] = test system: C[C@@H](O)[C@H]1C(=O)N2C(C(=O)O)=C(SCCNC=N)C[C@H]12; assay: as §4; settings: Escherichia coli str. K-12 substr. DH10B
[22] = test system: CC1(C)S[C@@H]2[C@H](NC(=O)[C@H](N)c3ccc(O)cc3)C(=O)N2[C@H]1C(=O)O; assay: as §4; settings: Escherichia coli str. K-12 substr. DH10B
[23] = test system: CO/N=C(\C(=O)N[C@@H]1C(=O)N2C(C(=O)O)=C(COC(N)=O)CS[C@H]12)c1ccco1; assay: as §4; settings: Escherichia coli str. K-12 substr. DH10B
[24] = test system: CC(=O)OCC1=C(C(=O)O)N2C(=O)[C@@H](NC(=O)Cc3cccs3)[C@H]2SC1; assay: as §4; settings: Escherichia coli str. K-12 substr. DH10B
[25] = test system: CO/N=C(\C(=O)N[C@@H]1C(=O)N2C(C(=O)O)=C(COC(C)=O)CS[C@H]12)c1csc(N)n1; assay: as §4; settings: Escherichia coli str. K-12 substr. DH10B
[26] = test system: CC(C)(O/N=C(\C(=O)N[C@@H]1C(=O)N2C(C(=O)[O-])=C(C[n+]3ccccc3)CS[C@H]12)c1csc(N)n1)C(=O)O; assay: as §4; settings: Escherichia coli str. K-12 substr. DH10B
[27] = test system: CO/N=C(\C(=O)N[C@@H]1C(=O)N2C(C(=O)[O-])=C(C[N+]3(C)CCCC3)CS[C@H]12)c1csc(N)n1; assay: as §4; settings: Escherichia coli str. K-12 substr. DH10B
[28] = test system: C[C@@H](O)[C@H]1C(=O)N2C(C(=O)O)=C(S[C@@H]3CN[C@H](C(=O)N(C)C)C3)[C@H](C)[C@H]12; assay: as §4; settings: Escherichia coli str. K-12 substr. DH10B
[29] = test system: CC1(C)S[C@@H]2[C@H](NC(=O)Cc3ccccc3)C(=O)N2[C@H]1C(=O)O; assay: as §4; settings: Escherichia coli str. K-12 substr. DH10B
[30] = test system: C[C@@H](O)[C@H]1C(=O)N2C(C(=O)O)=C(S[C@@H]3CN[C@H](C(=O)Nc4cccc(C(=O)O)c4)C3)[C@H](C)[C@H]12; assay: (§5) Hydrolytic activity of Escherichia coli DH10B beta-lactamase VIM-2 by microacidimetric method; settings: Escherichia coli str. K-12 substr. DH10B
[31] = test system: CCN1CCN(C(=O)N[C@@H](C(=O)N[C@@H]2C(=O)N3[C@@H]2SC(C)(C)[C@@H]3C(=O)O)c2ccccc2)C(=O)C1=O; assay: as §5; settings: Escherichia coli str. K-12 substr. DH10B
[32] = test system: CO[C@@]1(NC(=O)Cc2cccs2)C(=O)N2C(C(=O)O)=C(COC(N)=O)CS[C@@H]21; assay: as §5; settings: Escherichia coli str. K-12 substr. DH10B
[33] = test system: CC1(C)S[C@@H]2[C@H](NC(=O)[C@H](C(=O)O)c3ccsc3)C(=O)N2[C@H]1C(=O)O; assay: as §5; settings: Escherichia coli str. K-12 substr. DH10B
[34] = test system: C[C@@H](O)[C@H]1C(=O)N2C(C(=O)O)=C(SCCNC=N)C[C@H]12; assay: as §5; settings: Escherichia coli str. K-12 substr. DH10B
[35] = test system: CC1(C)S[C@@H]2[C@H](NC(=O)[C@H](N)c3ccc(O)cc3)C(=O)N2[C@H]1C(=O)O; assay: as §5; settings: Escherichia coli str. K-12 substr. DH10B
[36] = test system: CO/N=C(\C(=O)N[C@@H]1C(=O)N2C(C(=O)O)=C(COC(N)=O)CS[C@H]12)c1ccco1; assay: as §5; settings: Escherichia coli str. K-12 substr. DH10B
[37] = test system: CC(=O)OCC1=C(C(=O)O)N2C(=O)[C@@H](NC(=O)Cc3cccs3)[C@H]2SC1; assay: as §5; settings: Escherichia coli str. K-12 substr. DH10B
[38] = test system: CO/N=C(\C(=O)N[C@@H]1C(=O)N2C(C(=O)O)=C(COC(C)=O)CS[C@H]12)c1csc(N)n1; assay: as §5; settings: Escherichia coli str. K-12 substr. DH10B
[39] = test system: CC(C)(O/N=C(\C(=O)N[C@@H]1C(=O)N2C(C(=O)[O-])=C(C[n+]3ccccc3)CS[C@H]12)c1csc(N)n1)C(=O)O; assay: as §5; settings: Escherichia coli str. K-12 substr. DH10B
[40] = test system: C[C@H]1[C@H](NC(=O)/C(=N\OC(C)(C)C(=O)O)c2csc(N)n2)C(=O)N1S(=O)(=O)O; assay: as §5; settings: Escherichia coli str. K-12 substr. DH10B
[41] = test system: CO/N=C(\C(=O)N[C@@H]1C(=O)N2C(C(=O)[O-])=C(C[N+]3(C)CCCC3)CS[C@H]12)c1csc(N)n1; assay: as §5; settings: Escherichia coli str. K-12 substr. DH10B
[42] = test system: C[C@@H](O)[C@H]1C(=O)N2C(C(=O)O)=C(S[C@@H]3CN[C@H](C(=O)N(C)C)C3)[C@H](C)[C@H]12; assay: as §5; settings: Escherichia coli str. K-12 substr. DH10B
[43] = test system: CC1(C)S[C@@H]2[C@H](NC(=O)Cc3ccccc3)C(=O)N2[C@H]1C(=O)O; assay: as §5; settings: Escherichia coli str. K-12 substr. DH10B

CC1(C)S[C@@H]2[C@H](NC(=O)[C@H](C(=O)O)c3ccsc3)C(=O)N2[C@H]1C(=O)O
kcat/Km [1]: 0.7 s⁻¹ µM⁻¹
kcat [2]: 45.8 s⁻¹

BlaVIM-1 (Escherichia coli) (from UniProt Q8GDC1)
kcat/Km [3]: 0.53 s⁻¹ µM⁻¹
kcat/Km [4]: 0.2 s⁻¹ µM⁻¹
kcat/Km [5]: 7.7 s⁻¹ µM⁻¹
kcat/Km [6]: 5.3 s⁻¹ µM⁻¹
kcat/Km [7]: 0.68 s⁻¹ µM⁻¹
kcat/Km [8]: 0.076 s⁻¹ µM⁻¹
kcat/Km [9]: 0.27 s⁻¹ µM⁻¹
kcat/Km [10]: 0.034 s⁻¹ µM⁻¹
kcat [11]: 1860 s⁻¹
kcat [12]: 26 s⁻¹
kcat [13]: 324 s⁻¹
kcat [14]: 281 s⁻¹
kcat [15]: 169 s⁻¹
kcat [16]: 29 s⁻¹

CC1(C)S[C@@H]2[C@H](NC(=O)Cc3ccccc3)C(=O)N2[C@H]1C(=O)O
kcat/Km [1]: 3.6 s⁻¹ µM⁻¹
kcat [2]: 206 s⁻¹

CO/N=C(\C(=O)N[C@@H]1C(=O)N2C(C(=O)O)=C(COC(N)=O)CS[C@H]12)c1ccco1
kcat/Km [1]: 0.4 s⁻¹ µM⁻¹
kcat [2]: 5.3 s⁻¹

CO[C@@]1(NC(=O)Cc2cccs2)C(=O)N2C(C(=O)O)=C(COC(N)=O)CS[C@@H]21
kcat/Km [1]: 0.08 s⁻¹ µM⁻¹
kcat [2]: 4 s⁻¹

CC(C)(O/N=C(\C(=O)N[C@@H]1C(=O)N2C(C(=O)[O-])=C(C[n+]3ccccc3)CS[C@H]12)c1csc(N)n1)C(=O)O
kcat/Km [1]: 0.07 s⁻¹ µM⁻¹
kcat [2]: 6.3 s⁻¹

C[C@@H](O)[C@H]1C(=O)N2C(C(=O)O)=C(S[C@@H]3CN[C@H](C(=O)N(C)C)C3)[C@H](C)[C@H]12
kcat/Km [1]: 0.14 s⁻¹ µM⁻¹
kcat [2]: 1.3 s⁻¹

CC1(C)S[C@@H]2[C@H](NC(=O)[C@H](N)c3ccc(O)cc3)C(=O)N2[C@H]1C(=O)O
kcat/Km [1]: 3.3 s⁻¹ µM⁻¹
kcat [2]: 112 s⁻¹

CC(=O)OCC1=C(C(=O)O)N2C(=O)[C@@H](NC(=O)Cc3cccs3)[C@H]2SC1
kcat/Km [1]: 1.4 s⁻¹ µM⁻¹
kcat [2]: 21.2 s⁻¹

CCN1CCN(C(=O)N[C@@H](C(=O)N[C@@H]2C(=O)N3[C@@H]2SC(C)(C)[C@@H]3C(=O)O)c2ccccc2)C(=O)C1=O
kcat/Km [1]: 4.3 s⁻¹ µM⁻¹
kcat [2]: 160 s⁻¹

C[C@@H](O)[C@H]1C(=O)N2C(C(=O)O)=C(SCCNC=N)C[C@H]12
kcat/Km [1]: 0.37 s⁻¹ µM⁻¹
kcat [2]: 8.2 s⁻¹

CO/N=C(\C(=O)N[C@@H]1C(=O)N2C(C(=O)O)=C(COC(C)=O)CS[C@H]12)c1csc(N)n1
kcat/Km [1]: 0.95 s⁻¹ µM⁻¹
kcat [2]: 34.3 s⁻¹

C[C@@H](O)[C@H]1C(=O)N2C(C(=O)O)=C(S[C@@H]3CN[C@H](C(=O)Nc4cccc(C(=O)O)c4)C3)[C@H](C)[C@H]12
kcat/Km [1]: 0.03 s⁻¹ µM⁻¹
kcat [2]: 0.6 s⁻¹

Metallo-beta-lactamase (Escherichia coli) (from UniProt Q5U7L7)
kcat/Km [17]: 0.022 s⁻¹ µM⁻¹
kcat/Km [18]: 0.45 s⁻¹ µM⁻¹
kcat/Km [19]: 0.12 s⁻¹ µM⁻¹
kcat/Km [20]: 0.69 s⁻¹ µM⁻¹
kcat/Km [21]: 0.99 s⁻¹ µM⁻¹
kcat/Km [22]: 0.55 s⁻¹ µM⁻¹
kcat/Km [23]: 0.55 s⁻¹ µM⁻¹
kcat/Km [24]: 1.28 s⁻¹ µM⁻¹
kcat/Km [25]: 0.86 s⁻¹ µM⁻¹
kcat/Km [26]: 0.9 s⁻¹ µM⁻¹
kcat/Km [27]: 0.03 s⁻¹ µM⁻¹
kcat/Km [28]: 0.28 s⁻¹ µM⁻¹
kcat/Km [29]: 1.14 s⁻¹ µM⁻¹
kcat [30]: 0.2 s⁻¹
kcat [31]: 32.7 s⁻¹
kcat [32]: 2.8 s⁻¹
kcat [33]: 31.7 s⁻¹
kcat [34]: 9.9 s⁻¹
kcat [35]: 29.7 s⁻¹
kcat [36]: 12.1 s⁻¹
kcat [37]: 56.2 s⁻¹
kcat [38]: 27.5 s⁻¹
kcat [39]: 88.7 s⁻¹
kcat [40]: < 0.5 s⁻¹
kcat [41]: 4.7 s⁻¹
kcat [42]: 1.4 s⁻¹
kcat [43]: 55.8 s⁻¹

CO/N=C(\C(=O)N[C@@H]1C(=O)N2C(C(=O)[O-])=C(C[N+]3(C)CCCC3)CS[C@H]12)c1csc(N)n1
kcat/Km [1]: 0.23 s⁻¹ µM⁻¹
kcat [2]: 12.5 s⁻¹

C[C@H]1[C@H](NC(=O)/C(=N\OC(C)(C)C(=O)O)c2csc(N)n2)C(=O)N1S(=O)(=O)O
kcat [2]: < 0.1 s⁻¹
